An excerpt weighted towards active compounds, which were near 1.8% of everything screened.
DDE Tn7 FP inh: disrupts Tn7 cyclic peptide binding to fibrin D-Dimer-E complex; P02675; FP displacement of FITC-Tn7 peptide from fibrin DD(E); 0% = median of compound wells per plate; inhibition, % at 8.3 µM; 0.13% of 370,000 active;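 active = inhibition above the mean of compounds falling within the control limits plus 3 SD of them, cut at about 14% in these data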;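 also: 0% = plate median of compound wells and 100% = 10 µM Aha-Tn7 peptide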
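System: human fibrin DD(E); quantity: Fibrin-DD(E) at 2 µM final; also added: fluorescent Tn7 probe at 0.1 µM; compound dosing: single nominal test concentration of 8.3 µM per compound; schedule: 10 min preincubation, 3 h with tracer, room temperature; detection: fluorescence polarization of the labelled Tn7 tracer; repeats: one replicate per compound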
HTRA1 inh: blocks human HTRA1 serine peptidase. recombinant HTRA1, FP-rhodamine activity-based probe, fluorescence polarization. inhibition, % at 5.96 µM. 0.5% of 340,000 active. AID 504803; in the data active = inhibition above about 36%;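 also: 0% = enzyme with DMSO and 100% = wells lacking enzyme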
DDE Tn6 FP inh: disrupts Tn6 cyclic peptide binding to fibrin D-Dimer-E complex. P02675. Fibrin DD(E) TRITC-Tn6 fluorescence polarization displacement. inhibition, % at 8.3 µM. 0.21% of 370,000 active. AID 720509;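 active = inhibition above a per-campaign cutoff: mean of compounds within control limits plus 3 SD, cut at about 15% in these data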;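 also: 0% = median of all compound wells on the plate and 100% = blocking peptide control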
TCR-CD3 inh: inhibitors of human TCR-CD3 interaction | TAMRA-labeled TCR probe fluorescence, biochemical | inhibition, % at 9.4 µM | 0.37% of 360,000 active | AID 651800;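 also: recombinant mutant TCR 2C K166C tagged with TAMRA read by polarization; 0% = receptor in buffer alone and 100% = receptor with positive control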
SIAE inh: blocks human sialic acid acetylesterase; SIAE FP-Rh probe binding, fluorescence polarization; inhibition, % at 9.66 µM; 0.69% of 370,000 active; AID 1053197;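 active = inhibition above a cutoff: mean of compounds within the control limits plus 3 SD of those, cut at about 17% in these data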;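 also: 0% = plate median of compound wells and 100% = probe without SIAE protein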
ABHD4 inh: inhibitors of mouse ABHD4. Q8VD66. purified mABHD4, FP-Rh probe fluorescence polarization. inhibition, % at 8.92 µM. 0.54% of 370,000 active. AID 720543;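 active = inhibition exceeding the mean over every tested compound plus 3 SD, cut at about 30% in these data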;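 also: 0% = plate median of compound wells and 100% = S159A mutant with DMSO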
Target sequence (Q8VD66 whole entry, looked up): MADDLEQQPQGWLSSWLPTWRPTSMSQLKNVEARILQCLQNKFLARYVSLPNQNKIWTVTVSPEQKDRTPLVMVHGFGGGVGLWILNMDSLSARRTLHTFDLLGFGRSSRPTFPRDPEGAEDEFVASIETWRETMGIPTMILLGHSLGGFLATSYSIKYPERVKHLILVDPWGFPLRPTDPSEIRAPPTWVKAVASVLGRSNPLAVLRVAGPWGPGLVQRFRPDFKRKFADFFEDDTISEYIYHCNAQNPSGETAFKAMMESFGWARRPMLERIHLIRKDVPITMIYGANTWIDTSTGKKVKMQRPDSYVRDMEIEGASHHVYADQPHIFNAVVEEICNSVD
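Test system: mABHD4 protein; Read-out basis: % inhibition; Incubation: 45 min + 60 min at 25 °C; Repeats: single replicate; Technique: fluorescence polarization with parallel and perpendicular emission, 525/598 nm; Compound: 8.92 µM, single dose; Benchmarks: full inhibition S159A mutant plus DMSO, zero as sample-well median.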
BSA TAMRA ctr: interferes with TAMRA-BSA probe, flagging TCR-CD3 hits | 10% of 1,200 active | inhibition, % at 9.4 µM | shares compounds with TCR-CD3 inh | TAMRA-labeled BSA probe fluorescence counterscreen | AID 652035; in the data active = inhibition above about 23%;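 also: 0% = buffer low control and 100% = reference high control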
TCR-CD3 inh conf: TCR-CD3 interaction inhibition, confirmation | TAMRA-labeled TCR probe fluorescence binding assay | inhibition, % at 9.4 µM | 48% of 1,200 active | shares compounds with TCR-CD3 inh
* = called active by the depositor; . = not tested or not shown; ! = not confirmed by another sample. Rule as the data show it, unless noted: active = inhibition above about 19%; inactive = the rest.

SMILES	DDE Tn7 FP inh	HTRA1 inh	DDE Tn6 FP inh	TCR-CD3 inh	SIAE inh	ABHD4 inh	BSA TAMRA ctr	TCR-CD3 inh conf
C=CCN(C)CC#Cc1ccc(OC)cc1	4	.	-2	.	1	0	.	.
O=C(N/N=C/c1cc(Br)ccc1O)c1cccc(N2CCCC2=O)c1	2	16	4	30*	-7	5	-6	26*
O=[N+]([O-])c1cc([N+](=O)[O-])c2nonc2c1Nc1ccccc1O	3	12	7	5	4	27	.	.
O=C(CCl)N1c2ccccc2OCC1c1ccccc1 (stereo not drawn)	-1	1	-2	2	4	0	.	.
CCOC(=O)c1c(C)nc2sc(C(=O)Nc3ccc(C(C)=O)cc3)c(N)c2c1-c1ccc(OC)cc1	0	-18	-10	24*	-41	-16	6	12
COc1ccc(C(=O)NNC(=S)NC(=O)/C=C/c2cccs2)cc1	-3	-1	-9	25*	-5	2	-1	12
O=C(Nc1ccc(N2CCOCC2)cc1)c1ccc2nc(-c3ccco3)c(-c3ccco3)nc2c1	6	0	-1	0	-6	12	.	.
CCC(=O)Nc1ccc2nc3c(=O)[nH]c(=S)[nH]c3nc2c1	-5	16	-3	29*	1	7	-3	28*
O=C(CCC(=O)c1cccs1)NNC(=O)c1ccccc1O	2	8	-3	48*	9	10	-12	28*
COc1ccccc1C(=O)NNC(=O)c1ccc(NC(=O)CC(C)C)cc1	-5	-10	0	31*	2	-1	1	32*
COC(=O)COc1ccc(C(C2C(=O)CC(C)(C)CC2=O)C2C(=O)CC(C)(C)CC2=O)cc1	-6	2	-6	20*	-1	0	1	3
O=C(N/N=C/c1cc(Cl)cc([N+](=O)[O-])c1O)C1CC1	0	11	-5	21*	2	16	-11	17
CN(C)c1ccc(N=c2sc3ccccc3n2C)cc1	-3	17	-6	4	-2	10	.	.
CCCCc1c(-c2ccccc2OC)ncn1Cc1c(Cl)cccc1Cl	2	.	6	0	-2	14	.	.
CCn1c(CSc2nc3ccccc3[nH]2)nc2cc(C(=O)O)ccc21	0	26	7	34*	14	19	57*	42*
COC(=O)c1ccc2nc(-c3cccc(Br)c3)c(Cc3cccc(Cl)c3)n2c1	-1	.	3	-8	-12	-28	.	.
Cc1cc(N2CCN(C(=O)OC(C)(C)C)C[C@H]2C)ccc1N1CCS(=O)(=O)CC1	0	.	-6	-3	1	0	.	.
NC(=O)c1ccc(NC(=O)COC(=O)c2c3c(nc4ccccc24)/C(=C\c2cccs2)CCC3)cc1	2	-42	5	20*	-71	-45	-9	-3
Cc1ccc(NC(=O)[C@@H]2CC(=O)O[C@@H]2c2ccccc2)c(C)c1	4	.	-2	.	0	10	.	.
OCCN1CCN(c2cnc(-c3ccsc3)cn2)CC1	5	.	-1	38*	9	4	6	2
CC(C)(C)N(Cc1cn(Cc2ccccc2)nn1)S(=O)(=O)c1ccc(F)cc1Br	5	.	-8	.	-2	-4	.	.
Nc1c(N(Cc2ccccc2)C(=O)COc2ccc(F)cc2Cl)c(=O)[nH]c(=O)n1Cc1ccccc1	-4	12	-3	21*	-4	-6	-9	21*
C=CCNC(=O)CN(C(=O)Cc1cccc(OC(F)(F)F)c1)c1cccc(Br)c1	-1	.	-3	.	-3	-1	.	.
C=C(C)c1cccc(C(C)(C)NC(=O)NNC(=O)c2ccccc2O)c1	4	20	2	31*	2	9	-17	15
CCC(NC(=O)Cn1c(-c2ccccc2)cc(C(C)=O)c1C)c1ccccc1 (stereo not drawn)	8	.	4	.	-1	-12	.	.
SMILES	DDE Tn7 FP inh	HTRA1 inh	DDE Tn6 FP inh	TCR-CD3 inh	SIAE inh	ABHD4 inh	BSA TAMRA ctr	TCR-CD3 inh conf
Cc1cc2nc3ccc(=[N+](C)C)cc-3sc2cc1N	.	28	.	.	.	.	.	.
Cc1ccc(-c2nc3c(C)cc(Br)cn3c2Cc2ccsc2)cc1	8	.	8	23*	3	7	18	19
CCOC(=O)C(=CNc1cccc(C)c1C)C(=O)OCC	4	-9	-2	4	-1	-5	.	.
O=C(CCc1c[nH]c2ccccc12)Nc1ccc(S(=O)(=O)Nc2ncccn2)cc1	2	-1	-3	-4	11	2	.	.
COc1ccccc1/C=N/N1C(=O)c2cccc3cccc(c23)C1=O	9	13	9	32*	8	23	33*	19*
O=C(Nc1ccccc1)OCCN1C(=O)CCC12CCC(c1ccc(Cl)cc1)CC2 (stereo not drawn)	7	.	13	.	-3	0	.	.
Clc1ccc2nc(CSCc3ccccc3)cn2c1	3	1	1	39*	1	-5	2	1
O=C(NC(=S)Nc1ccc(Br)cn1)c1cccs1	3	3	6	27*	-3	6	3	1
COC(=O)[C@]12C[C@H](CC(=O)NCc3ccc(C)o3)C(=O)N(CCc3ccc(OC)c(OC)c3)C1=C[C@H](C(C)C)O[C@@H]2C1CC1	-2	.	2	.	-1	2	.	.
COc1ccccc1CC1CC(=O)N(c2cccc(Cl)c2C)C1=O (stereo not drawn)	-4	5	1	19*	-2	0	1	1
CCOc1cc(/C=N/NC(=O)COc2ccc(Cl)cc2)ccc1OS(=O)(=O)c1ccccc1	-2	-70	1	28*	-21	-33	24*	35*
O=C(Cc1ccccc1)N/N=C/c1cc(Br)cc(Br)c1O	-1	20	-2	23*	14	7	-7	25*
O=C(CC1SC(=O)NC1=O)Oc1ccc(/C=N/NC(=O)c2ccccc2O)cc1 (stereo not drawn)	-1	10	-5	32*	9	6	-15	11
CCC(CO)Nc1cccc2c1S(=O)(=O)N(Cc1cn(Cc3ccc(Cl)cc3)nn1)Cc1ccccc1O2 (stereo not drawn)	-5	.	5	.	3	-10	.	.
Cc1cccc(NC(=O)c2nc[nH]c2C(=O)N(C)CCO)c1	3	.	1	-2	4	-5	.	.

Screening data deposited in PubChem by The Scripps Research Institute Molecular Screening Center.
